Data from ChEMBL document CHEMBL1135792, “Inhibition of the antibacterial target UDP-(3-O-acyl)-N-acetylglucosamine deacetylase (LpxC): isoxazoline zinc amidase inhibitors bearing diverse metal binding groups” (J Med Chem, 2002).
Values after ≈ are worked out from the molar mass of the structure shown.

Key:
Escherichia coli [1] = experiment: Inhibition of Escherichia coli growth in vitro.; assay type: functional
[2] = molecular target: T1, UDP-3-O-acyl-N-acetylglucosamine deacetylase (Escherichia coli K-12, UniProt P0A725); experiment: Inhibition of Escherichia coli LpxC(UDP-3-O-[R-3-hydroxymyristoyl]-GlcNAc deacetylase.
T1 sequence (P0A725 whole entry): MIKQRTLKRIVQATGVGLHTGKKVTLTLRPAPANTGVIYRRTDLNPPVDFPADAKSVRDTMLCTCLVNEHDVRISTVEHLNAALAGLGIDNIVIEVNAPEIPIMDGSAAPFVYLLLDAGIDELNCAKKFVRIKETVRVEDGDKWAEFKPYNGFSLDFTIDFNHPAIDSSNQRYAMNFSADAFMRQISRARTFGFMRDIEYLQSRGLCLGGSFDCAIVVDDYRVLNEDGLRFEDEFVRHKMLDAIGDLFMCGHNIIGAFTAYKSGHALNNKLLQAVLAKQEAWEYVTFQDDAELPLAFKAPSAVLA
Method in brief: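 Purified E. coli LpxC (2.5 nM) preincubated 30 min on ice with inhibitor (0.1-500 µg/mL) and 1 mg/mL BSA. Stopped with NaOH, substrate and product separated by PEI-cellulose TLC, phosphorimaged. IC50 from eq 1.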

Escherichia coli [3] = experiment: Inhibition of EnvAl Escherichia coli growth in vitro.; assay type: functional
Escherichia coli [4] = experiment: Inhibition of Escherichia coli LpxC in a second order rate constant
Method in brief: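 Purified E. coli LpxC (100 µM) preincubated at 30 °C with inhibitor (0-0.8 mM) in 100 mM bis-Tris pH 7, 12% DMF. Aliquots taken over time, diluted 10-fold into 27 mM UDP-GlcNAc, bis-Tris pH 7, 30 °C. UDP-GlcN read by fluorescamine (ex 395/em 485 nm). Pseudo-first-order kobs fit to exponential decay, then plotted against inhibitor concentration and fit by eq 2.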

Escherichia coli [5] = experiment: Antibacterial activity against Escherichia coli
Escherichia coli [6] = experiment: Inhibitory activity measured against Escherichia coli; assay type: functional
Escherichia coli [7] = experiment: Antibacterial activity against EnvA1 Escherichia coli; assay type: functional

With `COc1ccc(C2=NO[C@@H]([C@@H](O)CS)C2)cc1` (relative stereo) the zone diameter (Escherichia coli [1]) was less than 6 mm, the IC50 [2] was greater than 400 µM and the zone diameter (Escherichia coli [3]) was less than 6 mm.
Work on `COc1ccc(C2=NOC(S(N)(=O)=O)C2)cc1` (centres undefined) yielded a zone diameter (Escherichia coli [1]) of less than 6 mm, an IC50 [2] greater than 1200 µM and a zone diameter (Escherichia coli [3]) of less than 6 mm.
Molecule `COc1ccc(C2=NO[C@@H](C(=O)NO)C2)cc1` has a zone diameter (Escherichia coli [1]) of less than 6 mm and a zone diameter (Escherichia coli [3]) of less than 6 mm.
`COc1ccc(C2=NOC(C(=O)NO)C2)cc1` (racemic) was tested, and the zone diameter (Escherichia coli [1]) was less than 6 mm, the IC50 [2] was 13 µM and the zone diameter (Escherichia coli [3]) was 21 mm.
In the case of `COc1ccc(C2=NOC([C@H]3CS3)C2)cc1` (some centres undefined), the zone diameter (Escherichia coli [1]) is reported as less than 6 mm, the Ki (Escherichia coli [4]) is reported as 800 µM and the zone diameter (Escherichia coli [3]) is reported as less than 6 mm.
Work on `COc1ccc(C2=NOC(C(=O)O)C2)cc1` (racemic) yielded a zone diameter (Escherichia coli [1]) of less than 6 mm, an IC50 [2] greater than 450 µM and a zone diameter (Escherichia coli [3]) of less than 6 mm.
Molecule `COc1ccc(C2=NOC(P(=O)(O)O)C2)cc1` (racemic) has a zone diameter (Escherichia coli [1]) of less than 6 mm, an IC50 [2] of 4 µM and a zone diameter (Escherichia coli [3]) of less than 6 mm.
Work on `COc1ccc(C2=NOC(C(=O)Nc3ccccn3)C2)cc1` (racemic) yielded a zone diameter (Escherichia coli [1]) of less than 6 mm, an IC50 [2] greater than 336 µM and a zone diameter (Escherichia coli [3]) of less than 6 mm.
Work on `COc1ccc(C2=NOC(S(C)(=O)=O)C2)cc1` (racemic) yielded a zone diameter (Escherichia coli [1]) of less than 6 mm, an IC50 [2] greater than 392 µM and a zone diameter (Escherichia coli [3]) of less than 6 mm.
`COc1ccc(C2=NOC(P(C)(=O)O)C2)cc1` (racemic) gave a zone diameter (Escherichia coli [1]) of less than 6 mm, an IC50 [2] of 170 µM and a zone diameter (Escherichia coli [3]) of less than 6 mm.
With `COc1ccc(C2=NOC([C@@H]3CS3)C2)cc1` (some centres undefined) the zone diameter (Escherichia coli [1]) was less than 6 mm, the Ki (Escherichia coli [4]) was 300 µM and the zone diameter (Escherichia coli [3]) was less than 6 mm.
`COc1ccc(C2=N[C@@H](C(=O)NO)CO2)cc1` gave a zone diameter (Escherichia coli [1]) of 11 mm, an IC50 [2] of 3 µM and a zone diameter (Escherichia coli [3]) of 24 mm.
For `COc1ccc(C2=NOC(C(=O)NNC=O)C2)cc1` (racemic), the zone diameter (Escherichia coli [1]) was less than 6 mm, the IC50 [2] was 400 µM and the zone diameter (Escherichia coli [3]) was less than 6 mm.
`COc1ccc(C2=NOC(C(=O)NCO)C2)cc1` (racemic) gave a zone diameter (Escherichia coli [1]) of less than 6 mm, an IC50 [2] greater than 400 µM and a zone diameter (Escherichia coli [3]) of less than 6 mm.
In the case of `COc1ccc(C2=NOC(C(=O)Nc3nccs3)C2)cc1` (racemic), the zone diameter (Escherichia coli [1]) is reported as less than 6 mm, the IC50 [2] is reported as greater than 392 µM and the zone diameter (Escherichia coli [3]) is reported as less than 6 mm.
With `COc1ccc(C2=NOC(C(=O)CSC(C)=O)C2)cc1` (racemic) the zone diameter (Escherichia coli [1]) was less than 6 mm, the IC50 [2] was 12 µM and the zone diameter (Escherichia coli [3]) was less than 6 mm.
`COc1ccc(C2=NOC(C(=O)NN)C2)cc1` (racemic) gave a zone diameter (Escherichia coli [1]) of less than 6 mm, an IC50 [2] greater than 425 µM and a zone diameter (Escherichia coli [3]) of less than 6 mm.
In the case of `COc1ccc(C2=NOC(C(=O)CS)C2)cc1` (racemic), the zone diameter (Escherichia coli [1]) is reported as less than 6 mm, the IC50 [2] is reported as 27 µM and the zone diameter (Escherichia coli [3]) is reported as less than 6 mm.
`COc1ccc(C2=NO[C@@H]([C@H](O)CS)C2)cc1` (relative stereo) showed a zone diameter (Escherichia coli [1]) of less than 6 mm, an IC50 [2] greater than 400 µM and a zone diameter (Escherichia coli [3]) of less than 6 mm.
`CO[C@H]1/C=C/O[C@@]2(C)Oc3c(C)c(O)c4c(O)c(c(/C=N/N5CCN(C)CC5)c(O)c4c3C2=O)NC(=O)/C(C)=C\C=C\[C@H](C)[C@H](O)[C@@H](C)[C@@H](O)[C@@H](C)[C@H](OC(C)=O)[C@@H]1C` [RIFAMPIN] showed an MIC (Escherichia coli [5]) of 2 µg/mL (≈ 2.43 µM).
`COc1ccc(C2=NOC(CS)C2)cc1` (racemic) showed a zone diameter (Escherichia coli [1]) of less than 6 mm, an IC50 [2] of 22 µM and a zone diameter (Escherichia coli [3]) of less than 6 mm.
Work on `COc1ccc(C2=NO[C@H](C(=O)NO)C2)cc1` yielded a zone diameter (Escherichia coli [6]) of less than 6 mm, an IC50 [2] of 4.37 µM and a zone diameter (Escherichia coli [3]) of 26 mm. For the same molecule, the MIC (Escherichia coli [7]) was 3.9 µg/mL (≈ 16.5 µM).
